Experimental data from ChEMBL document CHEMBL1128676, “Phosphonates and phosphinates: novel leaving groups for benzisothiazolone inhibitors of human leukocyte elastase” (J Med Chem, 1995).

How the values were obtained:
Neutrophil elastase [1] = biological target: T1, Neutrophil elastase (Homo sapiens, UniProt P08246); test: In vitro inhibitory activity against Human leukocyte elastase
T1 sequence (P08246 whole entry): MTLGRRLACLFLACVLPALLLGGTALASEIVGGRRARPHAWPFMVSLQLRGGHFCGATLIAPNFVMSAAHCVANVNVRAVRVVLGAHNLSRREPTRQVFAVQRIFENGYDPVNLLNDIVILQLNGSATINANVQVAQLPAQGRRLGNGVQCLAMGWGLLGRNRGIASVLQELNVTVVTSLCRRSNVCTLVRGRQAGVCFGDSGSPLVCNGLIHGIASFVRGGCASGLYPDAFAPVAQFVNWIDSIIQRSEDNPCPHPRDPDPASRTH
Summary of the method: (§1)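 Human leukocyte elastase inhibition measured in vitro at pH 7.8. Kinetic constants reported as k_inact (M⁻¹ s⁻¹), k_react (s⁻¹) and K_i* (nM).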

[2] = biological target: T2, Neutrophil elastase (Homo sapiens) (UniProt P08246); test: Inhibitory activity against Human leukocyte elastase was determined in vitro and expressed as kinetic constant for inhibition (reactivity); summary of the method: as §1
T2 sequence (whole entry): T1 sequence (P08246 whole entry)

Cricetinae gen. sp. [3] = test: In vivo inhibitory activity of 10 mg/kg compound administered intravenously against Human leukocyte elastase induced hemorrhage in hamster; format: functional, Cricetulus griseus; details: route intravenous
Summary of the method: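 Hamster elastase-induced pulmonary hemorrhage model: 10 mg/kg given intravenously 1 min before intratracheal human leukocyte elastase (25 μg). Result expressed as % inhibition of HLE activity, mean ± error.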

[4] = biological target: T2, Neutrophil elastase (Homo sapiens); test: Inhibitory activity against Human leukocyte elastase as kinetic constant for inhibition (inactivation); summary of the method: as §1
[5] = Acid dissociation constant was determined; format: ADME
Neutrophil elastase [6] = biological target: T1, Neutrophil elastase; test: Inhibitory activity against Human leukocyte elastase was determined; summary of the method: as §1
Cricetinae gen. sp. [7] = test: In vivo inhibitory activity of 10 mg/kg compound administered subcutaneously against Human leukocyte elastase induced hemorrhage in hamster; format: functional, Cricetulus griseus; details: sc, route subcutaneous
Summary of the method: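 Hamsters dosed subcutaneously at 10 mg/kg, 1 min before intratracheal instillation of human leukocyte elastase (25 μg), to induce pulmonary hemorrhage. Readout is % inhibition of in vivo HLE activity, mean ± error.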

[8] = biological target: T2, Neutrophil elastase (Homo sapiens)

Compound | Ki (Neutrophil elastase [1]) [nM] | Kreact [2] [s⁻¹] | inhibition in vivo at 10 mg/kg (Cricetinae gen. sp. [3]) [%] | K inact [4] [M⁻¹ s⁻¹] | pKa [5] | Ki (Neutrophil elastase [6]) [nM] | inhibition in vivo at 10 mg/kg (Cricetinae gen. sp. [7]) [%] | K inact [8] [M⁻¹ s⁻¹]
CCOP(=O)(OCC)OCN1C(=O)c2c(C(C)C)cccc2S1(=O)=O | 0.1 | 5.3e-05 | 84 | 530000 |  |  |  | 
O=C1c2ccccc2S(=O)(=O)N1COP(=O)(c1ccccc1)c1ccccc1 |  |  |  | 1900 | 3.34 | 30 |  | 
CCCCP(=O)(CCCC)OCN1C(=O)c2ccccc2S1(=O)=O |  |  |  | 2300 |  | 24 |  | 
CCOP(=O)(OCC)OCN1C(=O)c2c(C(C)CC)cccc2S1(=O)=O (stereo not drawn) | 0.07 | 5.6e-05 |  | 800000 |  |  | 83 | 
O=C1c2ccccc2S(=O)(=O)N1COP(=O)(OCc1ccccc1)OCc1ccccc1 |  |  |  | 4100 | 2.26 | 20.5 |  | 
CCOP(=O)(OCC)OCN1C(=O)c2c(C(C)C)cc(O)cc2S1(=O)=O | 4.5 | 1.4e-05 |  | 3300 |  |  |  | 
COP(=O)(OC)OCN1C(=O)c2ccccc2S1(=O)=O |  |  |  | 800 | 2.56 | 100 |  | 
CCOP(=O)(OCC)OCN1C(=O)c2c(C(C)C)cc(OC)cc2S1(=O)=O |  | 1.2e-05 | 92 | 343000 |  |  |  | 
CCCCOP(=O)(OCCCC)OCN1C(=O)c2ccccc2S1(=O)=O |  |  |  | 4800 | 2.59 | 17 |  | 
O=C1c2ccccc2S(=O)(=O)N1COP(=O)(Oc1ccccc1)Oc1ccccc1 |  |  |  | 11000 | 1.91 | 6.5 |  | 
CCOP(=O)(OCC)OCN1C(=O)c2ccccc2S1(=O)=O | 60 | 6.6e-05 |  | 1100 | 2.5 | 60 | 56 | 1100
